From ChEMBL document CHEMBL3804789, “5-Ene-4-thiazolidinones induce apoptosis in mammalian leukemia cells” (Eur J Med Chem, 2016)
pIC50: −log10 of the molar value.

Legend:
Assay type in all cases: functional, cell-based
[1] = Antiproliferative activity against human HL60 cells after 72 hrs by MTT assay; conditions: HL-60, 72 h
In short: (§1)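 MTT viability after 72 h continuous exposure. Cells seeded 24 h beforehand at 2,000/well (adherent) or 10,000/well (suspension), then given 0, 0.01, 0.1, 0.5, 1.0 or 10.0 μM compound diluted from 10 mM DMSO stock into RPMI or DMEM with 10% FBS, 37°C, 5% CO2. IC50 taken as concentration killing 50% of cells versus untreated culture.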

[2] = Antiproliferative activity against human SKOV3 cells after 72 hrs by MTT assay; conditions: SK-OV-3, 72 h; in short: as §1
[3] = Antiproliferative activity against human HL60/ADR cells after 72 hrs by MTT assay; in short: as §1

Compound | pIC50 [1] | pIC50 [2] | pIC50 [3]
CN1C(=O)/C(=C/N2N=C(c3ccc4ccccc4c3)CC2c2ccccc2O)SC1=S (stereo not drawn) | < 5.00 | < 5.00 | –
CN(C)c1ccc(C2CC(c3ccccc3)=NN2/C=C2\SC(=S)NC2=O)cc1 (stereo not drawn) | < 5.00 | < 5.00 | –
COc1cccc2c1C(=O)c1c(O)c3c(c(O)c1C2=O)C[C@@](O)(C(=O)CO)C[C@@H]3O[C@H]1C[C@H](N)[C@H](O)[C@H](C)O1 [DOXORUBICIN] | 7.29 | 7.14 | 5.06
O=C1/C(=C/N2N=C(c3ccc4ccccc4c3)CC2c2ccccc2O)SC(=S)N1c1cccnc1 (stereo not drawn) | 5.39 | 5.25 | –
CC(=O)Oc1ccc(N2C(=O)/C(=C/N3N=C(c4ccccc4)CC3c3ccccc3O)SC2=S)cc1 (stereo not drawn) | 5.03 | 6.61 | –
O=C1NC(=S)S/C1=C\N1N=C(c2ccc(Cl)cc2)CC1c1ccc(Cl)cc1 (stereo not drawn) | < 5.00 | 5.04 | –
CCOC(=O)CCN1C(=O)/C(=C/N2N=C(c3ccccc3)CC2c2ccccc2O)SC1=S (stereo not drawn) | < 5.00 | < 5.00 | –
CC(=O)Oc1ccc(N2C(=O)/C(=C/N3N=C(c4ccc5ccccc5c4)CC3c3ccc(Cl)cc3)SC2=S)cc1 (stereo not drawn) | 5.74 | < 5.00 | –
O=C1NC(=S)S/C1=C\N1N=C(c2ccc3ccccc3c2)CC1c1ccc(Cl)cc1 (stereo not drawn) | 6.40 | 6.79 | –
CC(=O)Oc1cccc(N2C(=O)/C(=C/N3N=C(c4ccccc4)CC3c3ccc(N(C)C)cc3)SC2=S)c1 (stereo not drawn) | 7.00 | < 5.00 | –
O=C1/C(=C/N2N=C(c3ccccc3)CC2c2ccccc2O)SC(=S)N1c1cccnc1 (stereo not drawn) | 6.14 | < 5.00 | –
